Laboratory results as given in ChEMBL document CHEMBL3616437, “Thiazole compounds with activity against Cryptococcus gattii and Cryptococcus neoformans in vitro” (Eur J Med Chem, 2015).
Values after ≈ are worked out from the molar mass of the structure shown.

How the values were obtained:
Cryptococcus neoformans = assay: Antifungal activity against Cryptococcus neoformans ATCC 24067 after 48 to 72 hrs by broth microdilution method; type: functional
Summary of the method: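 CLSI M27-A3 broth microdilution. Isolates subcultured twice on SDA, 48 h at 35°C. Saline suspension adjusted to 70% transmittance at 530 nm, then diluted to 1-5 x10^3 cells/mL in RPMI with L-glutamine, 0.165 M MOPS, pH 7.0. Compounds in DMSO, tested at […]. 35°C for 48-72 h. MIC read visually as the lowest concentration giving an optically clear well.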

Vero = assay: Cytotoxicity against African green monkey Vero cells assessed as cell viability measured after 48 hrs by MTT assay; type: cell-based; conditions: Chlorocebus sabaeus
Summary of the method: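 VERO cells in D-MEM with 5% FBS, used up to 20 passages. Seeded 1 x 10^4 cells/well, pre-incubated 24 h at 37°C. Exposed 48 h at 37°C, 5% CO2, to eight nonserial dilutions from 100 to 0.0128 µM, with 0.5% DMSO control. MTT reduction read-out, corrected for background and blank. IC50 reported as median with 95% CI. Triplicate, two independent experiments.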

[1] = Cytotoxicity against C57BL/6 mouse peritoneal macrophages assessed as cell viability measured after 48 hrs by MTT assay; type: cell-based; conditions: C57BL/6, Peritoneal macrophage cell
Summary of the method: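 Thioglycollate-elicited peritoneal macrophages from male C57BL/6 mice, 6–8 weeks old, in RPMI with 10% FBS. Seeded 1 x 10^5 cells/well, pre-incubated 24 h at 37°C. Exposed 48 h at 37°C, 5% CO2, to eight nonserial dilutions from 100 to 0.0128 µM, with 0.5% DMSO control. MTT read-out, % inhibition versus DMSO control. IC50 reported as median with 95% CI. Triplicate, two independent experiments.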

[2] = Selectivity index, ratio of IC50 for African green monkey Vero cells to MIC for Cryptococcus neoformans ATCC 24067; type: toxicity, cell-based
[3] = Selectivity index, ratio of IC50 for C57BL/6 mouse peritoneal macrophages to MIC for Cryptococcus neoformans ATCC 24067
Summary of the method: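 SI = IC50/MIC. Thioglycollate-elicited peritoneal macrophages from C57BL/6 mice are seeded at 1 x 10^5/well. They are exposed for 48 h at 37°C to eight concentrations from 100 to 0.0128 µM. Viability read by MTT versus 0.5% DMSO control, triplicate in two experiments.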

`COc1ccc(-c2csc(N/N=C3\CCCC\C3=C/c3ccccc3)n2)cc1` showed an MIC (Cryptococcus neoformans) of 7.8 µM (≈ 3.04 µg/mL), an IC50 (Vero) greater than 100 µM and an IC50 [1] greater than 100 µM. The selectivity ratio [2] was 12.8 and the Ratio [3] was 12.8.

Molecule `Clc1ccc(-c2csc(N/N=C3\CCCC\C3=C/c3ccccc3)n2)cc1` has an MIC (Cryptococcus neoformans) of 7.8 µM (≈ 3.07 µg/mL), an IC50 (Vero) greater than 100 µM and an IC50 [1] greater than 100 µM. For the same molecule, the selectivity ratio [2] was 12.8 and the Ratio [3] was 12.8.

Molecule `COc1ccc(-c2csc(N/N=C/c3ccccc3)n2)cc1` has an MIC (Cryptococcus neoformans) greater than 250 µM.

Work on `COc1ccc(-c2csc(N/N=C/c3ccc(N(C)C)cc3)n2)cc1` yielded an MIC (Cryptococcus neoformans) greater than 250 µM.

Work on `C(=C1/CCCC/C1=N\Nc1nc(-c2ccccc2)cs1)/c1ccccc1` yielded an MIC (Cryptococcus neoformans) of 15.6 µM (≈ 5.61 µg/mL), an IC50 (Vero) greater than 100 µM and an IC50 [1] greater than 100 µM. The selectivity ratio [2] was 6.41 and the Ratio [3] was 6.41.

`COc1ccc(/C=N/Nc2nc(-c3ccc(Cl)cc3)cs2)cc1OC` gave an MIC (Cryptococcus neoformans) of 15.6 µM (≈ 5.83 µg/mL), an IC50 (Vero) greater than 100 µM and an IC50 [1] greater than 100 µM. For the same molecule, the selectivity ratio [2] was 6.41 and the Ratio [3] was 6.41.

With `COc1ccc(-c2csc(N/N=C/c3ccc(C)cc3)n2)cc1` the MIC (Cryptococcus neoformans) was greater than 250 µM.

Molecule `COc1ccc(-c2csc(N/N=C/c3ccncc3)n2)cc1` has an MIC (Cryptococcus neoformans) greater than 250 µM.

`CN(C)c1ccc(/C=N/Nc2nc(-c3ccccc3)cs2)cc1` gave an MIC (Cryptococcus neoformans) greater than 250 µM.
